# Measurements of several laboratories.
# Compare with care: the assays were run in different laboratories.
# Target: Protein kinase C delta type (PRKCD, Homo sapiens, UniProt Q05655)
Structure (SMILES),test,setting,remaining binding [%]
COc1ncc2cc3ccccc3nc2c1C#N,"cell-free assay, competition with immobilised ligand",5 µM,75
C[C@@H](c1ccc(-n2cnc3c(N)ncnc32)cc1)N1CCc2nn(C)c(Cc3ccccc3)c2C1=O,"binding, competition with immobilised ligand",0.1 µM,100
Nc1ncc2c(n1)-c1c([nH]c3ccc(C#CC4CC4)cc13)CCCC2,"binding, competition with immobilised ligand",1 µM,97
CCCOc1ccc([C@@H]2[C@@H](C(=O)O)[C@H](c3ccc4c(c3)OCO4)CN2CC(=O)Nc2c(CC)cccc2CC)cc1,"cell-free assay, competition with immobilised ligand",1 µM,100
CNC(=O)[C@@H]1CC[C@@H](n2c(-c3ccc4cnccc4c3)nc3ccc(C(=O)NCc4cccc(C(N)=O)c4)cc32)C1,"binding, competition with immobilised ligand",1 µM,81
COc1ccc2c(O[C@@H]3C[C@H]4C(=O)N[C@]5(C(=O)O)CC5/C=C\CCCCC[C@H](NC(=O)OC5CCCC5)C(=O)N4C3)cc(-c3csc(NC(=O)C(C)C)n3)nc2c1C (stereo partly drawn),"cell-free assay, competition with immobilised ligand",1 µM,84
Cc1cnn2ncc(-c3ccnc(N(C)C)n3)c2c1,binding,1 µM,100
CCN1CCN(Cc2ccc(C(=O)Nc3ccc(C)c(Oc4ccc5c(c4)CC(=O)N5)c3)cc2C(F)(F)F)CC1,"binding, competition with immobilised ligand",1 µM,96
O=C(c1ccc(Nc2ncc(Cl)c(-c3cc4ccccc4s3)n2)cc1)N1CCC(N2CCCC2)CC1,"binding, competition with immobilised ligand",1 µM,32
CN(c1nccc(-c2cnn3ncccc23)n1)C1CC1,binding,1 µM,85
O=C(NCCCN1CCOCC1)c1ccc(Nc2nccc(-c3cc4ccccc4s3)n2)cc1,"binding, competition with immobilised ligand",1 µM,81
C[C@@H]1CCN(c2nccc(-c3cnn4ncccc34)n2)C1,binding,1 µM,100
O=C(NCc1ncc(C(F)(F)F)cc1Cl)c1ccc2c(c1)C1(CCS(=O)(=O)CC1)[C@@H](C1CC1)N2S(=O)(=O)c1ccc(F)cc1,"cell-free assay, competition with immobilised ligand",1 µM,100
O=C(NCC1CCOCC1)c1n[nH]cc1NC(=O)c1c(F)cccc1F,"binding, competition with immobilised ligand",1 µM,100
c1cnn2ncc(-c3ccnc(N4CCC45COC5)n3)c2c1,binding,1 µM,100
O=C(N[C@H]1CCCCC/C=C\C2C[C@@]2(C(=O)O)NC(=O)[C@@H]2C[C@@H](Oc3ccncc3)CN2C1=O)OC1CCCC1 (stereo partly drawn),"cell-free assay, competition with immobilised ligand",1 µM,100
O=C(NCCCN1CCOCC1)c1ccc(Nc2ncc(Cl)c(-c3ccc(Cl)s3)n2)cc1,"binding, competition with immobilised ligand",1 µM,81
N[C@@H]1CCN(c2nccc(-c3cnn4ncccc34)n2)C1,binding,1 µM,96
Cc1nc(N2CC[C@@H](O)C2)ncc1-c1cc(C(F)(F)F)cc2[nH]ncc12,"cell-free assay, competition with immobilised ligand",1 µM,94
CC1CCCN1c1nccc(-c2cnn3ncccc23)n1 (stereo not drawn),binding,1 µM,100
CN1CCN(c2cnc3c(C4CCN(C(=O)c5ccc(OC(F)(F)F)cc5N)CC4)ncnc3c2)CC1,"cell-free assay, competition with immobilised ligand",1 µM,100
